Experiments:
[1] = test system: Human immunodeficiency virus 1; assay: Antiviral activity against HIV1 in human PBMC; assay type: functional, organism-based
In short: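 PHA-stimulated (2-3 days) human PBM cells from seronegative donors, infected in bulk 1 h with HIV-1 LAI (100 TCID50/1 × 10⁷ cells, flask; or 200 TCID50/6 × 10⁵ cells/well, 24-well), then added to 10-fold serial compound dilutions in RPMI-1640/16% FBS/IL-2/DEAE-dextran. 5 days, 37 °C, 5% CO₂. Supernatant RT activity by poly(rA)·oligo(dT), ³H-TTP incorporation, 2 h 37 °C; EC50/EC90 by median effect method.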

[2] = test system: PBMC; assay: Cytotoxicity against human PBMC; assay type: functional, cell-based
In short: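 Uninfected PHA-stimulated human PBM cells, log phase, 5 × 10⁴ cells/well, exposed to 10-fold serial compound dilutions for 5 days at 37 °C, 5% CO₂. MTT overnight, formazan dissolved 5 h, read at 570 nm.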

[3] = test system: CCRF-CEM; assay: Cytotoxicity against human CEM cells; assay type: functional, cell-based
In short: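 Log-phase CEM T-lymphoblastoid cells seeded at 2.5 × 10³ cells/well with 10-fold serial compound dilutions, held 4 days at 37 °C, 5% CO₂. MTT dye added overnight, then stop-solubilization 5 h; absorbance at 570 nm.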

[4] = test system: Vero; assay: Cytotoxicity against Vero cells; assay type: functional, cell-based; details: Chlorocebus sabaeus
In short: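 Log-phase Vero cells seeded at 5 × 10³ cells/well with 10-fold serial compound dilutions, incubated 3 days at 37 °C, 5% CO₂. MTT dye added overnight, formazan solubilized 5 h, absorbance read at 570 nm.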

SMILES | EC50 [1] [µM] | EC90 [1] [µM] | IC50 [2] [µM] | IC50 [3] [µM] | IC50 [4] [µM]
OC[C@H]1[C@H](CO)S[C@@H]1n1cnc2c(O)ncnc21 | > 100 | > 100 | > 100 | > 100 | > 100
Nc1nc(O)c2ncn([C@@H]3S[C@H](CO)[C@H]3CO)c2n1 | > 100 | > 100 | > 100 | > 100 | > 100
O=c1ccn([C@@H]2S[C@H](CO)[C@H]2CO)c(=O)[nH]1 | 6.9 | 23.1 | 8.5 | 4.9 | > 100
OC[C@H]1[C@H](n2cnc3c(O)ncnc32)S[C@@H]1CO | > 100 | > 100 | > 100 | > 100 | > 100
Nc1nc(O)c2ncn([C@H]3S[C@@H](CO)[C@@H]3CO)c2n1 | > 100 | > 100 | > 100 | > 100 | > 100
O=c1ccn([C@H]2S[C@@H](CO)[C@@H]2CO)c(=O)[nH]1 | > 100 | > 100 | > 100 | > 100 | > 100
Cc1cn([C@H]2C[C@H](N=[N+]=[N-])[C@@H](CO)O2)c(=O)[nH]c1=O [ZIDOVUDINE] |  | 0.01 | > 100 |  | 

Now from value to compound, other results behind:

EC50 [1] [µM] | EC90 [1] [µM] | SMILES | IC50 [2] [µM] | IC50 [3] [µM] | IC50 [4] [µM]
> 100 | > 100 | Cc1cn([C@@H]2S[C@H](CO)[C@H]2CO)c(=O)[nH]c1=O | > 100 | > 100 | > 100
> 100 | > 100 | Cc1cn([C@H]2S[C@@H](CO)[C@@H]2CO)c(=O)[nH]c1=O | > 100 | > 100 | > 100
14.1 | 47.6 | Nc1ccn([C@H]2S[C@@H](CO)[C@@H]2CO)c(=O)n1 | 13.1 | 45.6 | > 100
11.5 | 41.9 | Nc1nc(=O)n([C@@H]2S[C@H](CO)[C@H]2CO)cc1Br | > 100 | 1.8 | > 100
5.8 | 13.9 | Nc1nc(=O)n([C@@H]2S[C@H](CO)[C@H]2CO)cc1F | < 1 | 19 | > 100
> 100 | > 100 | Nc1ncnc2c1ncn2[C@H]1S[C@@H](CO)[C@@H]1CO | > 100 | > 100 | > 100
1.3 | 5.3 | Nc1ccn([C@@H]2S[C@H](CO)[C@H]2CO)c(=O)n1 | ≤ 1 | 4.3 | 54.8
> 100 | > 100 | Nc1ncnc2c1ncn2[C@@H]1S[C@H](CO)[C@H]1CO | > 100 | > 100 | > 100
> 100 | > 100 | Nc1nc(=O)n([C@@H]2S[C@H](CO)[C@H]2CO)cc1Cl | > 100 | > 100 | > 100

From ChEMBL document CHEMBL1138188, “Synthesis and anti-HIV activity of D- and L-thietanose nucleosides” (J Med Chem, 2006)
